PostGolgi ctrl: yeast control strain growth, post-Golgi counter-screen | efflux-deficient yeast background strain, growth absorbance A615, 16 h | inhibition, % at 10 µM | hit rate 5% among 98,000
PostGolgi yeast: growth inhibition of a yeast mutant, post-Golgi transport screen; post-Golgi transport phenotypic cell assay; inhibition, % at 10 µM; hit rate 0.9% among 98,000; AID 739;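 note: yeast cells grown in 1536-well plates; yeast grown about 18 h at 30C before absorbance read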
E coli WT exp: growth inhibitors of E. coli BW25113 wild type; OD600 absorbance; growth inhibition, % at 100 µM; hit rate 0.15% among 98,000; AID 710;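 active = growth inhibition above about 50% at one test dose, limit read from the data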;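 note: growth measured after 20 h incubation at 37 °C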
HePTP inhibitor: human HePTP phosphatase inhibition | P35236 | recombinant HePTP phosphatase activity, OD absorbance | inhibition, % at 20 µM | hit rate 0.64% among 110,000 | AID 521; in the data active = inhibition above about 50%;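 note: plate controls were vehicle for no effect and reference inhibitor for full effect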
PLAP act: activates human placental alkaline phosphatase; activation fold at 20 µM; AID 696; purified PLAP enzyme, luminescent substrate read-out; stronger effect = higher value; hit rate 1.2% among 96,000; P05187; in the data active = activation fold above about 2
Target sequence (P05187 whole entry, looked up): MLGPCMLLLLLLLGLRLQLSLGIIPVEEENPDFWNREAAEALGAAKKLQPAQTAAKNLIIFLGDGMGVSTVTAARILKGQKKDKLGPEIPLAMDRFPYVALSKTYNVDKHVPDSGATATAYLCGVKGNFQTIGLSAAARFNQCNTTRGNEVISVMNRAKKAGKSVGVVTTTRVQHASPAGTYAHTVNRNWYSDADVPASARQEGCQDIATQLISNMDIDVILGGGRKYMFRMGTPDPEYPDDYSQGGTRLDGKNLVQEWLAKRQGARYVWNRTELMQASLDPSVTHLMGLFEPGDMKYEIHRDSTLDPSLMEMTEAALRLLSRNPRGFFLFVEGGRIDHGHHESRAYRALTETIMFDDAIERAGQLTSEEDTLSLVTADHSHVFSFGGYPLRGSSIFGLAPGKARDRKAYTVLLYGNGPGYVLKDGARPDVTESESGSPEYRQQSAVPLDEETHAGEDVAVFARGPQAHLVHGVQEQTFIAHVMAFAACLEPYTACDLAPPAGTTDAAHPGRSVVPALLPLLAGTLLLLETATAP
tolC growth inh: growth inhibitors of E. coli BW25113 tolC mutant; OD615; growth inhibition, % at 10 µM (by protocol); hit rate 2.2% among 65,000;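 active = growth inhibition at or above a cutoff equal to the mean over every tested compound plus 3 SD, cut at about 60% in these data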;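 note: growth measured after 20 h incubation at 37 °C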
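Test system: E. coli BW25113 ΔtolC::kan bacteria | Medium: Kanamycin-containing LB broth (50 µg/mL) | Dosing: One dose of 10 µM final | Times: 20 h incubation with compound, 37 °C | Detection: Optical density read at 615 nm | Read-out basis: Percent growth inhibition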
Starred values were filed as active, the others as inactive; . = no result given. In the library only some 5.4% were active in any assay of this set; here they are far more common. Cut-off read from the data, not from the text of the source, unless noted: active = inhibition above about 30%; inactive = the rest.

SMILES	PostGolgi ctrl	PostGolgi yeast	E coli WT exp	HePTP inhibitor	PLAP act	tolC growth inh
COc1ccc(N2C(=O)CSC2c2ccc3c(c2)OCO3)cc1 (stereo unspecified)	10	9	4	11	0.9	-7
Brc1ccccc1Cn1c(-c2cscn2)nc2ccccc21	54*	6	-1	.	1	.
CCCn1nnc(NC(=O)COc2ccc(Cl)cc2)n1	6	9	23	-6	1	-4
CC(C)c1nc(SCC(=O)Nc2cccc(S(N)(=O)=O)c2)n[nH]1	19	0	-5	.	0.9	.
Cc1ccc(/C=N/NC(=O)C(O)c2ccccc2)cc1 (stereo unspecified)	.	.	.	-10	.	.
CCCCCCCC(=O)N/N=C/c1c[nH]c2ccccc12	.	.	.	3	.	.
COC(=O)c1cccc(NC(=S)NCc2ccc(Cl)cc2)c1	45*	11	1	.	0.8	.
CCOC(=O)N1CCN(C(=O)COc2ccc(S(=O)(=O)Nc3ccc(OCC)cc3)cc2)CC1	5	15	0	1	1.2	68*
CC(C)N(Cc1nc(-c2ccccc2)no1)C(=O)CN(C)S(=O)(=O)c1ccc(Br)cc1	62*	10	-8	.	1.3	.
CCN(CC)S(=O)(=O)c1ccc(S(=O)(=O)N2CCN(CCC#N)CC2)cc1	4	-3	4	11	1	1
COCCNc1nc(=S)[nH]c2cc(OC)c(OC)cc12	-7	-2	3	-12	1.1	-6
CCC1CCCCN1S(=O)(=O)c1ccc(C(=O)Nc2nnc(-c3ccccc3Cl)o2)cc1 (stereo unspecified)	24	3	-2	12	.	100*
Cc1ccnn1CC(=O)N/N=C/c1ccco1	13	5	0	.	0.8	.
C=CCOc1ccc(/C=C2\C(=O)NC(=O)N(c3ccc(C)cc3)C2=O)cc1	.	.	.	2	.	.
Cc1onc(-c2ccccc2)c1C(=O)Nc1sc(C)c(C)c1C(N)=O	.	.	.	9	.	.
O=C(O)c1ccc(Cl)c(-c2ccc(C=C3C(=O)c4ccccc4C3=O)o2)c1	.	.	.	104*	.	.
O=C(COc1ccccc1)Nc1nnc(-c2ccc3c(c2)CCCC3)o1	31*	-14	-6	.	1.2	.
O=C(CCSc1nc(-c2ccco2)cc(C(F)(F)F)n1)N1CCN(c2ccccn2)CC1	30*	5	-27	5	1.5	60
C=CCn1c(C)cc(C(=O)CSc2nc3ccccc3o2)c1C	52*	-14	-5	6	1.1	40
CCC1Sc2ccccc2N(CC(=O)NCCC2=CCCCC2)C1=O (stereo unspecified)	37*	-1	-7	.	1.5	.
CCn1c(-c2c[nH]c3ccccc23)n[nH]c1=S	0	40*	6	11	1	-2
CC1CCCN(C/C(O)=C(\C#N)c2nc3ccccc3[nH]2)C1 (stereo unspecified)	7	-2	4	4	2*	-16
CCOC(=O)C1=C(NC(=O)CC)Oc2ccc3ccccc3c2C1c1ccccc1 (stereo unspecified)	.	.	.	-1	.	.
O=C1NC(=O)/C(=C\c2ccccc2Oc2ccc(F)c(F)c2)S1	43*	12	-22	.	1	.
O=C1C2ON(c3ccccc3)C(c3ccncc3)C2C(=O)N1c1ccccc1 (stereo unspecified)	1	1	6	5	1	21
SMILES	PostGolgi ctrl	PostGolgi yeast	E coli WT exp	HePTP inhibitor	PLAP act	tolC growth inh
CC(C)C(c1nnnn1Cc1ccc2c(c1)OCO2)N1CCN(c2ccccc2)CC1 (stereo unspecified)	19	-3	5	5	0.9	-14
CN1C(=O)c2ccccc2Sc2ccc(NC(=O)NC3CC3)cc21	9	3	1	-4	1.3	-4
C=CCNC(=S)NNC(=O)c1ccc(OCC(C)C)cc1	5	1	4	.	1.4	.
Cc1ccc(NS(=O)(=O)c2cc(C(=O)N3CCOCC3)ccc2C)cc1	7	48*	2	-5	1.1	11
Cc1cc(C)n(CC(O)Cn2c3ccccc3c3ccccc32)n1 (stereo unspecified)	19	-2	4	12	1.1	.
COc1cccc(C2/C(=C(\O)c3ccc(Br)cc3)C(=O)C(=O)N2c2ccccc2)c1 (stereo unspecified)	.	.	.	3	.	.
O=C(COc1ccc(Cl)cc1)NCCSCc1cccc(Cl)c1	39*	5	-5	.	1.1	.
O=[N+]([O-])c1c(C(Cl)Cl)nn(-c2ccccc2)c1N1CCCC1	31*	-1	6	.	0.9	.
COc1ccc(C(=O)N(Cc2nc(-c3ccc(C)cc3)no2)C(C)C)cc1OC	7	1	3	3	1.5	6
Cc1ccccc1NC(=O)CN(c1ccc(Oc2ccccc2)cc1)S(C)(=O)=O	.	.	.	4	.	.
COc1cc(C(=O)Nc2ccc(-c3nc4cc(C)ccc4o3)c(O)c2)cc(OC)c1OC	8	-6	-18	-5	2.7*	33
Fc1ccc(-c2cc3nc(-c4ccccc4)cc(N4CCN(CCN5CCOCC5)CC4)n3n2)cc1	19	5	9	12	1.6	29
FC(F)(F)c1cccc(Sc2cc(C(F)(F)F)nc(-c3ccccn3)n2)c1	42*	-10	-4	.	1	.
COc1cc(CNC2CCCC2)cc(Cl)c1OCc1ccccc1F	30	5	20	.	2*	.
Cc1ccccc1CS(=O)(=O)c1nnc([C@H](Cc2ccccc2)NC(=O)OC(C)(C)C)o1	51*	37*	9	.	1.6	.
CCCCn1c(=O)c(Cc2ccccc2)c(O)c2ccccc21	7	0	-10	10	0.9	51
CCSc1nnc(NC(=O)c2cccc(OCc3c(C)noc3C)c2)s1	4	3	-6	3	1.7	62*
Cc1cc(NC(=O)c2c(F)cccc2Cl)n(-c2nc3ccccc3[nH]2)n1	17	-2	2	.	2.6*	.
S=c1[nH]nc2c3c4c(sc3n3c(=S)[nH]nc3n12)CCC4	.	.	.	101*	.	.
CCOC(=O)C1=C(C)NC(C)=C(C(=O)OCC)C1c1sccc1C	38*	-7	8	.	1.1	.
O=C(CSc1nc(O)c(C2CCCCC2)c(=O)[nH]1)Nc1ccc(Cl)cc1	7	0	1	6	1.1	62*
CCn1c(=S)[nH]c2ccccc21	10	-2	6	.	2.1*	.
COc1cccc(C(=O)N/N=C/c2cn[nH]c2-c2ccc(OC)cc2OC)c1	0	-10	2	.	2.2*	.
CCCn1c(CNc2ccc(Br)cc2)nc2ccccc21	71*	-4	-3	4	.	100*
Cc1ccccc1C(=O)NCCCn1ccnc1	.	.	.	-3	.	.
COC(=O)c1nc2cc(C)ccn2c1F	49*	-14	8	-10	1	-10
CC(C)(C)C1CCc2c(sc(N)c2C(N)=O)C1 (stereo unspecified)	-1	-7	9	5	1.5	16
